High-throughput results deposited in PubChem BioAssay by several laboratories.
Shown are actives, neighbours in structure and some others; about 4.9% of the full set was active somewhere.
STAT1 blocker = STAT1 signaling inhibition; inhibition, % at 5.5 µM; 200,000 compounds, 0.35% hits; NIH 3T3 STAT1-luciferase reporter, IFN-gamma, luminescence; AID 920;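 active = inhibition above a set limit, the mean inhibition across all tested compounds plus 3 SD, cut at about 34% in these data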;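 also: 0% = IFN-gamma with DMSO and 100% = IFN-gamma with 300 µM nifuroxazide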
STAT3 inh = reduces IL-6 driven STAT3 reporter signal | U3A cells, IL-6 STAT3-luciferase reporter, luminescence; host cell line lacks STAT1 | inhibition, % at 5.5 µM | 190,000 compounds, 0.89% hits;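 active = inhibition above the mean inhibition across all screened compounds plus 3 SD, cut at about 44% in these data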;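 also: 0% = DMSO only wells and 100% = 100 µM nifuroxazide control wells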
STAT3 activator = STAT3 signaling activation; U3A cells, IL-6 STAT3-luciferase reporter, luminescence; 100% = signal with IL-6 EC80 alone; activation (% of control), % at 5.6 µM; 190,000 compounds, 0.91% hits; AID 871;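 active = activation above the screen-wide mean of compound activation plus 3 SD, cut at about 130% in these data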;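 also: 0% = background luminescence of wells with medium and substrate only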
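Material: STAT3-luciferase reporter U3A cells; Probe or stimulus: IL-6 (33 ng/mL); Incubation: compound pre-incubation 1 h before IL-6, then 6 h stimulation at 37 °C; Technique: luminescence from STAT3-driven luciferase reporter; Evaluation: % activation versus median of IL-6-stimulated wells; Controls: IL-6-only high control.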
FLuc inhib CS = inhibits firefly luciferase, flagging false hits in luciferase inhibition screens. 200,000 compounds, 1.5% hits. ATPLite firefly luciferase biochemical luminescence, 10 min. inhibition, % at 10 µM;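 active = inhibition above about 50% when tested at 10 µM, limit read from the data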
Target sequence (P08659 whole entry, looked up): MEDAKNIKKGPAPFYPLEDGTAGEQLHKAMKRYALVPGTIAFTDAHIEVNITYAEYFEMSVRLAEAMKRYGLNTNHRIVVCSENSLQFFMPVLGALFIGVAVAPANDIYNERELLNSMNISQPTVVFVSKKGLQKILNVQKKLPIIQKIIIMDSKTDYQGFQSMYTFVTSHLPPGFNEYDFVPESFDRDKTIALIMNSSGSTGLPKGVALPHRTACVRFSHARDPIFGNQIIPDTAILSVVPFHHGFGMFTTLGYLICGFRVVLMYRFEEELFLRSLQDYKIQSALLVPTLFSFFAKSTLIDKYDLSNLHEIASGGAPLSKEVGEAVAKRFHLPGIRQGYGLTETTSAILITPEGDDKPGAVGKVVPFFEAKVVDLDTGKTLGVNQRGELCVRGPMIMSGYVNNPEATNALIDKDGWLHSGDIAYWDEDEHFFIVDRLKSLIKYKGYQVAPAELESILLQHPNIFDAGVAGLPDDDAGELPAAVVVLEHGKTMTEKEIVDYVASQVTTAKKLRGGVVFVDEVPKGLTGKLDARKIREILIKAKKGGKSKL
FLuc act counter = firefly luciferase counter-screen for stimulation assays | 200,000 tested, under 10 active | AID 1027 | P08659 | ATPlite luciferase biochemical, luminescence, 10 min; 0 = ATP-free wells, 1 = DMSO control | activation factor at 10 µM;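 active = luciferase activation factor, scaled between plate controls, of at least 2 with compound at 10 µM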
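Assay system – cell-free luciferase reagent · Medium – PBS-based ATP solution · Dosing – test compounds dosed from 2 mM stocks in 100% DMSO · Timing – 10 min, room temperature · Technique – light output (luminescence) · Measure – luminescence gain marking luciferase activators · Controls – No-ATP low control, compound-free enzyme-plus-ATP high control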
STAT1 act = increases IFN-gamma driven STAT1 reporter signal. activation (% of control), % at 5.5 µM. 200,000 compounds, 2.6% hits. NIH 3T3 STAT1-luciferase reporter, luminescence; 100% = IFN-gamma alone, no compound;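 active = activation above the screen-wide mean activation plus 3 SD, cut at about 130% in these data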;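 also: raw ratio to IFN-gamma control signal so 100% means no change and 0% no light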
The depositor's hits bear a star.

O=C(c1ccccc1SCc1ccc(F)cc1)N1CCOCC1 was read as STAT1 blocker -4, STAT3 inh 2, STAT3 activator 105, FLuc inhib CS -4, FLuc act counter 1 and STAT1 act 102.
For O=[N+]([O-])c1ccc(/C=N/N/C(=N/c2ccccn2)c2ccccn2)cc1 the results were STAT1 blocker -38, STAT3 inh 3, STAT3 activator 101, FLuc inhib CS 23, FLuc act counter 0.8 and STAT1 act 135*.
CCOc1ncccc1C(=O)OCc1cccc([N+](=O)[O-])c1 was read as STAT1 blocker -12, STAT3 inh 7, STAT3 activator 96, FLuc inhib CS -2, FLuc act counter 1 and STAT1 act 109.
Screening COc1cccc(C(=O)O/N=C(\N)c2ccncc2)c1 returned STAT1 blocker -42, STAT3 inh 5, STAT3 activator 99, FLuc inhib CS 89*, FLuc act counter 0.1 and STAT1 act 139*.
`Cc1ccc(NCCC(=O)c2cccs2)cc1` gave STAT1 blocker -59, STAT3 inh 26, STAT3 activator 82, FLuc inhib CS 10, FLuc act counter 0.9 and STAT1 act 150*.
Cc1cccc(OCCNc2cc(N3CCN(CCO)CC3)ccc2[N+](=O)[O-])c1 was read as STAT1 blocker 8, STAT3 inh 14, STAT3 activator 90, FLuc inhib CS -7, FLuc act counter 1.1 and STAT1 act 93.
For C/C(=N\N1C(=O)c2ccccc2NC1c1ccccc1)c1ccccc1O (stereo not drawn) the results were STAT1 blocker -46, STAT3 inh 32, STAT3 activator 76, FLuc inhib CS -1, FLuc act counter 1 and STAT1 act 140*.
For CCOc1ccc(-c2cc(C(=O)NN=C3CCN(C)CC3)[nH]n2)cc1 the results were STAT1 blocker -2, STAT3 inh 11, STAT3 activator 95, FLuc inhib CS 0, FLuc act counter 1 and STAT1 act 104.
COc1cc2c(cc1C1NC(=S)NC(C)=C1C(=O)N(C)C)CCCC2 (stereo not drawn) was read as STAT1 blocker -9, STAT3 inh 7, STAT3 activator 93, FLuc inhib CS -3, FLuc act counter 1 and STAT1 act 108.
N[C@@H](CO)c1nnc([C@H](CC(=O)O)NC(=O)C2CCNCC2)o1 was read as STAT1 blocker 11, FLuc inhib CS -6, FLuc act counter 1.1 and STAT1 act 91.
For CC(C)CC1c2[nH]c3ccccc3c2CCN1CCCn1cccn1 (stereo not drawn) the results were STAT1 blocker 8, STAT3 inh -31, STAT3 activator 133*, FLuc inhib CS -5, FLuc act counter 1.1 and STAT1 act 91.
`COc1cccc(C(=O)Nc2nc(C)cs2)c1` gave STAT1 blocker -53, STAT3 inh 20, STAT3 activator 86, FLuc inhib CS 42, FLuc act counter 0.6 and STAT1 act 148*.
For N#C/C(=N\Nc1cccc(F)c1)C(=N)N1CCCCCC1 the results were STAT1 blocker -50, STAT3 inh 19, STAT3 activator 93, FLuc inhib CS 62*, FLuc act counter 0.4 and STAT1 act 145*.
`CN(N)C(=S)Nc1ccc(Cl)cc1` gave STAT1 blocker 4, STAT3 inh 0, STAT3 activator 107, FLuc inhib CS -5, FLuc act counter 1.1 and STAT1 act 96.
COc1cccc2cc(-c3nc4ccccc4o3)c(=O)oc12 was read as STAT1 blocker -23, STAT3 inh -4, STAT3 activator 106, FLuc inhib CS 60*, FLuc act counter 0.4 and STAT1 act 119.
Screening O=C1CC(c2ccccc2)CC(O)=C1C=Nc1ccc(O)cc1 (stereo not drawn) returned STAT1 blocker -35, STAT3 inh 0, STAT3 activator 108, FLuc inhib CS 12, FLuc act counter 0.9 and STAT1 act 132*.
For COc1ccc(NC2=C(Cl)C(=O)N(CCc3ccccc3)C2=O)cc1 the results were STAT1 blocker -47, STAT3 inh 2, STAT3 activator 100, FLuc inhib CS 2, FLuc act counter 1 and STAT1 act 142*.
`O=C(NNC(=S)NC(=O)c1sc2ccccc2c1Cl)c1ccc(Cl)cc1` gave STAT1 blocker -3, STAT3 inh -33, STAT3 activator 125, FLuc inhib CS 5, FLuc act counter 1 and STAT1 act 103.
Screening COc1cccc(NC(=O)c2csc3c2CCCC3)c1 returned STAT1 blocker -53, STAT3 inh 9, STAT3 activator 96, FLuc inhib CS 22, FLuc act counter 0.8 and STAT1 act 145*.
Screening COc1ccc(Cl)cc1C(=O)Nc1ccc(NC(=O)c2ccco2)cc1 returned STAT1 blocker 16, STAT3 inh 26, STAT3 activator 81, FLuc inhib CS -4, FLuc act counter 1 and STAT1 act 85.
Screening O=C(N/N=C\c1ccc(-c2ccccc2[N+](=O)[O-])o1)C1COc2ccccc2O1 (stereo not drawn) returned STAT1 blocker 5, STAT3 inh -46, STAT3 activator 133*, FLuc inhib CS -8, FLuc act counter 1.1 and STAT1 act 95.
For CCc1cc(C(=O)NNC(=S)NCc2ccccc2)cs1 the results were STAT1 blocker -3, STAT3 inh 3, STAT3 activator 101, FLuc inhib CS -5, FLuc act counter 1 and STAT1 act 103.
Cc1cccc(NC(=O)c2ccc(N3CCCCC3)c([N+](=O)[O-])c2)n1 was read as STAT1 blocker -50, STAT3 inh 10, STAT3 activator 96, FLuc inhib CS 37, FLuc act counter 0.6 and STAT1 act 144*.
For COc1cc(C=O)ccc1OCCCCOc1ccccc1[N+](=O)[O-] the results were STAT1 blocker 1, STAT3 inh 3, STAT3 activator 98, FLuc inhib CS 3, FLuc act counter 1 and STAT1 act 99.
CN(C)/C=C/C(=O)c1cnc(-c2ccccc2Cl)s1 was read as STAT1 blocker -45, STAT3 inh 16, STAT3 activator 90, FLuc inhib CS 43, FLuc act counter 0.6 and STAT1 act 139*.
COc1cc(OC)cc(C(=O)N[C@H](C(=O)Nc2cc(C)cc(C)c2)C(C)C)c1 was read as STAT1 blocker 9, STAT3 inh 4, STAT3 activator 101, FLuc inhib CS -6, FLuc act counter 1.1 and STAT1 act 90.
c1ccc2c(c1)CCN(C1=Nc3cccc4cccc1c34)C2 was read as STAT1 blocker -3, STAT3 inh -3, STAT3 activator 104, FLuc inhib CS 52*, FLuc act counter 0.5 and STAT1 act 101.
For C=CCN(CC=C)S(=O)(=O)c1ccc(NC(=S)NC(=O)c2ccco2)cc1 the results were STAT1 blocker 1, STAT3 inh 8, STAT3 activator 100, FLuc inhib CS -7, FLuc act counter 1.1 and STAT1 act 100.
